Compound activity deposited in PubChem by The Scripps Research Institute Molecular Screening Center.
HGIII-sPLA2 inh = Inhibits HGIII-sPLA2 liposome hydrolysis, primary screen; 370,000 tested, 0.56% active; Q9NZ20; inhibition, % at 12.2 µM; QFRET BODIPY PC-A2 liposome hydrolysis, fluorescence;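 active = inhibition above mean plus 3 SD of compounds lying within the high and low control bounds, cut at about 19% in these data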
PLCb3 inh = inhibitors of human phospholipase C beta3 | Q01970 | Purified PLC-beta3, fluorogenic substrate, fluorescence | inhibition, % at 12.2 µM | 370,000 tested, 0.18% active; in the data active = inhibition above about 11%
DAGLB inhibitor = diacylglycerol lipase beta (human) inhibition; Q8NCG7; HEK293T DAGLB membrane lysate, EnzChek fluorogenic substrate; inhibition, % at 5.17 µM; 340,000 tested, 0.059% active; AID 504411; in the data active = inhibition above about 34%
PLC-gamma1 inh = inhibitors of human phospholipase C gamma1. 370,000 tested, 0.84% active. inhibition, % at 12.2 µM. purified PLC-gamma1, fluorogenic substrate, fluorescence. P19174; in the data active = inhibition above about 9.5%
Target sequence (P19174 whole entry, looked up): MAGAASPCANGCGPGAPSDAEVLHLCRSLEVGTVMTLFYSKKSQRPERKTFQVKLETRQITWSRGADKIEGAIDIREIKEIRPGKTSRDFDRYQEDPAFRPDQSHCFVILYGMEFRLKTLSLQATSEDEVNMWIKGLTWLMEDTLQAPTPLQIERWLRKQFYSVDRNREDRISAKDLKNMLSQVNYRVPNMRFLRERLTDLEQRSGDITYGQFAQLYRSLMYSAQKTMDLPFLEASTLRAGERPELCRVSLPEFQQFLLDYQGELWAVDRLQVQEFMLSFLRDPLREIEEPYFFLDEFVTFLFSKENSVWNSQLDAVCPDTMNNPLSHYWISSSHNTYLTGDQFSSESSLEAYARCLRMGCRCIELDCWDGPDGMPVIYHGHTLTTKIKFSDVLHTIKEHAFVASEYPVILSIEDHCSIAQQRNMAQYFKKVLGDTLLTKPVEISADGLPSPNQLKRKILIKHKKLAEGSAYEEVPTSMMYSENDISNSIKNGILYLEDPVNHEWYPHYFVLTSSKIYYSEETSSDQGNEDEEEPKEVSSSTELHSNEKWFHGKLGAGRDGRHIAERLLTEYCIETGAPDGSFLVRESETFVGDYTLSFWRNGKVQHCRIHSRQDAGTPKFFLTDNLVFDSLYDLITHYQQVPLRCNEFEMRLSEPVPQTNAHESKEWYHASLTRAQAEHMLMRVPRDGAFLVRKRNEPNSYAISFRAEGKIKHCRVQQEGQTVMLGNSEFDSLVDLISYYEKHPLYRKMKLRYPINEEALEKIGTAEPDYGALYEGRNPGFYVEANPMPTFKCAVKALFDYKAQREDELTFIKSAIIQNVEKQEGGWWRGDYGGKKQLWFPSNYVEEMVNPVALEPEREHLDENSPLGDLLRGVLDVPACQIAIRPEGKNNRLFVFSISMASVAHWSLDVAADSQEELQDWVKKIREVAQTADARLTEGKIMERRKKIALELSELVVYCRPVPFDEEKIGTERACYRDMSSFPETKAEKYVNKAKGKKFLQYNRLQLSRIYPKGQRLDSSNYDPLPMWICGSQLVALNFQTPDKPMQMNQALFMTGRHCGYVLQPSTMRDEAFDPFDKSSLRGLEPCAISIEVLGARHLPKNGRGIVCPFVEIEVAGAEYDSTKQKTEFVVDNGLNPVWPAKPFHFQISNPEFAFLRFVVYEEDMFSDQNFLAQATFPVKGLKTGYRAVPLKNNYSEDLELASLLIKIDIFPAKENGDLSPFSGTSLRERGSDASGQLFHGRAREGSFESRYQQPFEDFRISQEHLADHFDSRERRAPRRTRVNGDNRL
Tb MetRS inh = blocks T. brucei methionyl-tRNA synthetase activity; 360,000 tested, 0.4% active; purified T. brucei MetRS, ATP depletion, Kinase-Glo luminescence; AID 624268; inhibition, % at 11.9 µM;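 active = inhibition above a per-plate cutoff of the control wells' mean inhibition plus 3 SD, cut at about 5.5% in these data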
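Material: T. brucei methionyl-tRNA synthetase, purified; reagent: substrates ATP, L-methionine and bulk Escherichia coli tRNA; dosing: 11.9 µM single point; timing: 15 min plus 2 h at 25 °C; detection: luminescence of leftover ATP; evaluation: % inhibition; control set: DMSO-only wells as low control; replicates: singlicate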
Tb MetRS conf = confirmation of Trypanosoma brucei MetRS inhibitors; shares compounds with Tb MetRS inh; AID 624412; 1,400 tested, 93% active; T. brucei MetRS enzyme, luminescence (ATP depletion); inhibition, % at 11.9 µM; in the data active = inhibition above about 7%
Jurkat tox = kills Jurkat cells in T. brucei MetRS counterscreen; shares compounds with Tb MetRS inh; Jurkat cells viability, ATP luminescence; inhibition, % at 8.3 µM; 1,400 tested, 12% active; in the data active = inhibition above about 15%
TbMetRS FP orth = T. brucei MetRS inhibition, orthogonal assay; shares compounds with Tb MetRS inh; inhibition, % at 11.9 µM; AID 651607; purified T. brucei MetRS, fluorescence polarization; 1,400 tested, 44% active; in the data active = inhibition above about 17%
Hits are given with their value; ! = a repeat was not active. In the library only some 1.9% were active in any assay of this set; here they are far more common.

`CN(CC(=O)Nc1cccc(F)c1)C(=O)CCSc1ccc(F)cc1` gave HGIII-sPLA2 inh inactive, PLCb3 inh inactive, DAGLB inhibitor inactive, PLC-gamma1 inh inactive, Tb MetRS inh 14.7, Tb MetRS conf 42.5, Jurkat tox inactive and TbMetRS FP orth 19.5.
Screening c1cncc(CN=C2Nc3ccccc3CS2)c1 returned HGIII-sPLA2 inh inactive, PLCb3 inh inactive, PLC-gamma1 inh inactive, Tb MetRS inh 8.6, Tb MetRS conf 17, Jurkat tox inactive and TbMetRS FP orth inactive.
For Cc1ccc(-c2nnc(SCC(=O)c3ccc(O)c(O)c3)n2-c2ccc(Cl)cc2)cc1 the results were HGIII-sPLA2 inh inactive, PLCb3 inh inactive and PLC-gamma1 inh inactive.
Screening COC(=O)[C@]12C[C@H](CC(=O)NCCCCc3ccccc3)C(=O)N(Cc3cccc4ccccc34)C1=C[C@H](C1CCCC1)O[C@@H]2C returned HGIII-sPLA2 inh inactive, PLCb3 inh inactive and PLC-gamma1 inh inactive.
Screening Cc1ccc2nc(/C(C#N)=C/c3cn[nH]c3-c3ccc(F)cc3)[nH]c2c1 returned HGIII-sPLA2 inh inactive, PLCb3 inh inactive, DAGLB inhibitor inactive, PLC-gamma1 inh inactive, Tb MetRS inh 24.3, Tb MetRS conf 50.9, Jurkat tox 56.9 and TbMetRS FP orth 46.9.
CCN(CC)S(=O)(=O)c1ccc(OC)c(NC(=O)c2ccc(-n3cncn3)c([N+](=O)[O-])c2)c1 was read as HGIII-sPLA2 inh inactive, PLCb3 inh inactive, DAGLB inhibitor inactive, PLC-gamma1 inh inactive, Tb MetRS inh 37, Tb MetRS conf 81, Jurkat tox inactive and TbMetRS FP orth 50.
`O=C(NCc1ccccc1)C1=C[C@H](c2ccc3c(c2)OCO3)C[C@H](OCc2ccc(CO)cc2)O1` gave HGIII-sPLA2 inh inactive, PLCb3 inh inactive, DAGLB inhibitor inactive, PLC-gamma1 inh inactive and Tb MetRS inh inactive.
For COc1ccc2c(c1)[C@]1(C(=O)N2C)C2=C(CCCC2=O)Oc2cc(C)oc(=O)c21 the results were HGIII-sPLA2 inh inactive, PLCb3 inh inactive and PLC-gamma1 inh inactive.
For O=C(NCc1nc2ccccc2[nH]1)C1=C[C@@H](C2CCCCC2)C[C@@H](OCc2ccc(CO)cc2)O1 the results were HGIII-sPLA2 inh inactive, PLCb3 inh inactive, DAGLB inhibitor inactive, PLC-gamma1 inh inactive, Tb MetRS inh 9.0, Tb MetRS conf 82, Jurkat tox inactive and TbMetRS FP orth 54.
`O=[N+]([O-])c1ccc(CN2CCN(c3ccccc3)CC2)o1` gave HGIII-sPLA2 inh inactive, PLCb3 inh inactive, DAGLB inhibitor inactive, PLC-gamma1 inh inactive and Tb MetRS inh inactive.
For CC(C)CC1NC(=O)N(CCCCN2C(=O)c3ccccc3C2=O)C1=O (stereo not given) the results were HGIII-sPLA2 inh inactive, PLCb3 inh inactive, DAGLB inhibitor inactive, PLC-gamma1 inh inactive, Tb MetRS inh 8.8, Tb MetRS conf inactive, Jurkat tox inactive and TbMetRS FP orth inactive.
c1ccc2cc3[nH]c(CN4CCOCC4)nc3cc2c1 was read as HGIII-sPLA2 inh inactive, PLCb3 inh inactive, DAGLB inhibitor inactive, PLC-gamma1 inh inactive, Tb MetRS inh 6.6, Tb MetRS conf 13, Jurkat tox inactive and TbMetRS FP orth inactive.
For c1ccc2c(c1)CSc1ccccc1N2 the results were HGIII-sPLA2 inh inactive, PLCb3 inh inactive, PLC-gamma1 inh inactive and Tb MetRS inh inactive.
`Cc1ccc(SCCC(=O)N/N=C/c2ccccc2O)cc1` gave HGIII-sPLA2 inh inactive, PLCb3 inh inactive, DAGLB inhibitor inactive, PLC-gamma1 inh inactive, Tb MetRS inh 18, Tb MetRS conf 80, Jurkat tox inactive and TbMetRS FP orth 51.
`Cc1cc(=O)c2cc(Br)ccc2[nH]1` gave HGIII-sPLA2 inh inactive, PLCb3 inh inactive, DAGLB inhibitor inactive, PLC-gamma1 inh inactive, Tb MetRS inh 6.0, Tb MetRS conf 7.5, Jurkat tox inactive and TbMetRS FP orth inactive.
`COc1ccc(N2C[C@H](CSC)[C@@H](CC(=O)Nc3ccc(Br)cc3)C2=O)cc1` gave HGIII-sPLA2 inh inactive, PLCb3 inh inactive, DAGLB inhibitor inactive, PLC-gamma1 inh inactive, Tb MetRS inh 19, Tb MetRS conf 43, Jurkat tox inactive and TbMetRS FP orth 19.
For Cc1ccc(C)c(C2=NNC(=NCc3ccccc3)SC2)c1 the results were HGIII-sPLA2 inh inactive, PLCb3 inh inactive, DAGLB inhibitor inactive, PLC-gamma1 inh inactive and Tb MetRS inh inactive.
For C[C@H]1[C@@H](OC(=O)Nc2cccc(Cl)c2)CC[C@@]23CCCN2C(=O)CCC[C@@H]13 the results were HGIII-sPLA2 inh inactive, PLCb3 inh inactive and PLC-gamma1 inh inactive.
`CCCCCn1c(SCC(=O)CC(=O)OCC)nc2cc(C(=O)N3CCC(C(N)=O)CC3)ccc2c1=O` gave HGIII-sPLA2 inh inactive, PLCb3 inh inactive, DAGLB inhibitor inactive, PLC-gamma1 inh inactive and Tb MetRS inh inactive.
Screening Brc1ccc2[nH]c3nc(SCCN4CCOCC4)nnc3c2c1 returned HGIII-sPLA2 inh inactive, PLCb3 inh inactive, DAGLB inhibitor inactive, PLC-gamma1 inh inactive, Tb MetRS inh 16, Tb MetRS conf 33, Jurkat tox 15! and TbMetRS FP orth 23!.
O=C(CSc1nnc(-c2cccnc2)n1Cc1ccco1)Nc1ccc(Cl)cc1 was read as HGIII-sPLA2 inh inactive, PLCb3 inh inactive and PLC-gamma1 inh inactive.
Screening Nc1cc(Oc2ccc(Cl)cc2Cl)nc(N)n1 returned HGIII-sPLA2 inh inactive, PLCb3 inh inactive, DAGLB inhibitor inactive, PLC-gamma1 inh inactive, Tb MetRS inh 22, Tb MetRS conf 31, Jurkat tox inactive and TbMetRS FP orth 24.
O=c1c(Cc2ccc(Cl)cc2Cl)c(O)ccn1CC(F)(F)F was read as HGIII-sPLA2 inh inactive, PLCb3 inh inactive, DAGLB inhibitor inactive, PLC-gamma1 inh inactive, Tb MetRS inh 9.0, Tb MetRS conf 14, Jurkat tox inactive and TbMetRS FP orth inactive.
`COC(=O)C1=C(C)N(Cc2ccccc2C(F)(F)F)C(=NCc2ccccc2)NC1c1ccc(Cl)cc1` (stereo not given) gave HGIII-sPLA2 inh inactive, PLCb3 inh inactive and PLC-gamma1 inh inactive.
Screening O=C(Cn1c(CO)nc2ccccc21)Nc1cc(C(F)(F)F)ccc1N1CCOCC1 returned HGIII-sPLA2 inh inactive, PLCb3 inh inactive, DAGLB inhibitor inactive, PLC-gamma1 inh inactive, Tb MetRS inh 14, Tb MetRS conf 26, Jurkat tox inactive and TbMetRS FP orth inactive.
Screening O=C(O)CCC(=O)NNC(=O)CCC1CCCCC1 returned HGIII-sPLA2 inh inactive, PLCb3 inh inactive, DAGLB inhibitor inactive, PLC-gamma1 inh inactive and Tb MetRS inh inactive.
For CC(C)[C@@H](C)/C=C/[C@@H](C)[C@H]1CC[C@@H]2[C@]1(C)CCC1[C@]23C=C[C@]2(C[C@@H](O)CC[C@]12C)N(c1cnccn1)O3 (stereo not given in full) the results were HGIII-sPLA2 inh inactive, PLCb3 inh inactive and PLC-gamma1 inh inactive.
O=C(CSc1nc2ccccc2[nH]1)NCc1ccc(F)cc1 was read as HGIII-sPLA2 inh inactive, PLCb3 inh inactive, DAGLB inhibitor inactive, PLC-gamma1 inh inactive, Tb MetRS inh 7.7, Tb MetRS conf 13, Jurkat tox inactive and TbMetRS FP orth inactive.
